Assay results as given in ChEMBL document CHEMBL1147862, “Studies on synthesis and pharmacological activities of 3,6-disubstituted-1,2,4-triazolo[3,4-b]-1,3,4-thiadiazoles and their dihydro analogues” (2007).

How the values were obtained:
Type in all cases: functional
[1] = tested on: Rattus norvegicus; experiment: Antiinflammatory activity in Wistar Albino rat assessed as inhibition of carrageenan-induced paw oedema at 20 mg/kg after 2 hrs relative to control
Summary of the method: (§1)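 Wistar albino rats, 150–200 g, six per group, dosed orally with a 20 mg/kg suspension; control gets 0.1 ml 1% gum acacia. After 30 min, 0.1 ml 1% carrageenan in saline is injected subplantar into the right hind paw. Paw volume is read by plethysmograph at 0–4 h. Inhibition = 100(1 − Vtest/Vcontrol) on mean volume increase.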

[2] = tested on: Escherichia coli; experiment: Antibacterial activity against Escherichia coli at 30 ug/ml by agar plate diffusion technique; conditions: read-out: IZ
[3] = tested on: Pseudomonas aeruginosa; experiment: Antibacterial activity against Pseudomonas aeruginosa at 20 ug/ml by agar plate diffusion technique; conditions: read-out: IZ
[4] = tested on: Candida albicans; experiment: Antifungal activity against Candida albicans at 20 ug/ml by paper disc method; conditions: read-out: IZ
[5] = tested on: Mus musculus; experiment: Analgesic activity in Swiss mouse assessed as increase in reaction time at 20 mg/kg, po after 90 mins by Eddy's hot plate technique
Summary of the method: (§2)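 Swiss mice of either sex, 25–35 g, placed one at a time on a hot plate held at 55 °C. End point is paw licking or jumping, whichever comes first, with a 15 s cut-off to avoid paw injury. Reaction time is recorded and reported as percent increase in reaction time.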

[6] = tested on: Rattus norvegicus; experiment: Antiinflammatory activity in Wistar Albino rat assessed as inhibition of carrageenan-induced paw oedema at 20 mg/kg after 4 hrs relative to control; summary of the method: as §1
[7] = tested on: Candida albicans; experiment: Antifungal activity against Candida albicans at 30 ug/ml by paper disc method; conditions: read-out: IZ
[8] = tested on: Bacillus subtilis; experiment: Antibacterial activity against Bacillus subtilis at 10 ug/ml by agar plate diffusion technique; conditions: read-out: IZ
[9] = tested on: Aspergillus niger; experiment: Antifungal activity against Aspergillus niger at 30 ug/ml by paper disc method; conditions: read-out: IZ
[10] = tested on: Bacillus subtilis; experiment: Antibacterial activity against Bacillus subtilis at 20 ug/ml by agar plate diffusion technique; conditions: read-out: IZ
[11] = tested on: Bacillus subtilis; experiment: Antibacterial activity against Bacillus subtilis at 30 ug/ml by agar plate diffusion technique; conditions: read-out: IZ
[12] = tested on: Escherichia coli; experiment: Antibacterial activity against Escherichia coli at 10 ug/ml by agar plate diffusion technique; conditions: read-out: IZ
[13] = tested on: Rattus norvegicus; experiment: Antiinflammatory activity in Wistar Albino rat assessed as inhibition of carrageenan-induced paw oedema at 20 mg/kg after 3 hrs relative to control; summary of the method: as §1
[14] = tested on: Pseudomonas aeruginosa; experiment: Antibacterial activity against Pseudomonas aeruginosa at 30 ug/ml by agar plate diffusion technique; conditions: read-out: IZ
[15] = tested on: Aspergillus niger; experiment: Antifungal activity against Aspergillus niger at 20 ug/ml by paper disc method; conditions: read-out: IZ
[16] = tested on: Escherichia coli; experiment: Antibacterial activity against Escherichia coli at 20 ug/ml by agar plate diffusion technique; conditions: read-out: IZ
[17] = tested on: Mus musculus; experiment: Analgesic activity in Swiss mouse assessed as increase in reaction time at 20 mg/kg, po after 30 mins by Eddy's hot plate technique; summary of the method: as §2
[18] = tested on: Mus musculus; experiment: Analgesic activity in Swiss mouse assessed as increase in reaction time at 20 mg/kg, po after 60 mins by Eddy's hot plate technique; summary of the method: as §2
[19] = tested on: Pseudomonas aeruginosa; experiment: Antibacterial activity against Pseudomonas aeruginosa at 10 ug/ml by agar plate diffusion technique; conditions: read-out: IZ
[20] = tested on: Staphylococcus aureus; experiment: Antibacterial activity against Staphylococcus aureus at 20 ug/ml by agar plate diffusion technique; conditions: read-out: IZ
[21] = tested on: Staphylococcus aureus; experiment: Antibacterial activity against Staphylococcus aureus at 30 ug/ml by agar plate diffusion technique; conditions: read-out: IZ
[22] = tested on: Aspergillus niger; experiment: Antifungal activity against Aspergillus niger at 10 ug/ml by paper disc method; conditions: read-out: IZ
[23] = tested on: Staphylococcus aureus; experiment: Antibacterial activity against Staphylococcus aureus at 10 ug/ml by agar plate diffusion technique; conditions: read-out: IZ
[24] = tested on: Candida albicans; experiment: Antifungal activity against Candida albicans at 10 ug/ml by paper disc method; conditions: read-out: IZ
[25] = tested on: Rattus norvegicus; experiment: Antiinflammatory activity in Wistar Albino rat assessed as inhibition of carrageenan-induced paw oedema at 20 mg/kg after 1 hr relative to control; summary of the method: as §1

Row | Compound | inhibition in vivo at 20 mg/kg [1] [%] | zone of inhibition at 30 µg/mL [2] [mm] | zone of inhibition at 20 µg/mL [3] [mm] | zone of inhibition at 20 µg/mL [4] [mm] | Activity [5] [%] | zone of inhibition at 30 µg/mL [7] [mm] | zone of inhibition at 10 µg/mL [8] [mm] | zone of inhibition at 30 µg/mL [9] [mm] | zone of inhibition at 20 µg/mL [10] [mm] | zone of inhibition at 30 µg/mL [11] [mm] | zone of inhibition at 10 µg/mL [12] [mm] | zone of inhibition at 30 µg/mL [14] [mm] | zone of inhibition at 20 µg/mL [15] [mm] | zone of inhibition at 20 µg/mL [16] [mm] | zone of inhibition at 10 µg/mL [19] [mm] | zone of inhibition at 20 µg/mL [20] [mm] | zone of inhibition at 30 µg/mL [21] [mm] | zone of inhibition at 10 µg/mL [22] [mm] | zone of inhibition at 10 µg/mL [23] [mm] | zone of inhibition at 10 µg/mL [24] [mm] | other results
1 | COc1ccc(Cl)c(-c2nnc3n2NC(c2ccco2)S3)c1 (centres undefined) | 18.7 | 14.4 | 8.95 | 10.3 | 23.89 | 14.8 | 4.39 | 13.1 | 7.68 | 13.6 | 4.12 | 14.2 | 7.13 | 7.39 | 4.82 | 8.61 | 14.1 | 5.16 | 4.82 | 5.19 | inhibition in vivo at 20 mg/kg [6]: 25.6%; inhibition in vivo at 20 mg/kg [13]: 23.1%; Activity [17]: 6.24%; Activity [18]: 12.55%; inhibition in vivo at 20 mg/kg [25]: 13.9%
2 | Cc1cc(-c2nn3c(-c4ccoc4C)nnc3s2)c2ccccc2n1 | 13.4 | 17 | 11.8 | 12.6 | 20.34 | 19 | 7.38 | 17.4 | 12.5 | 17.1 | 6.28 | 16.8 | 13.5 | 10.5 | 6 | 13.7 | 17.9 | 6 | 7.1 | 5.84 | inhibition in vivo at 20 mg/kg [6]: 26.3%; inhibition in vivo at 20 mg/kg [13]: 18.6%; Activity [17]: 6.04%; Activity [18]: 11.35%; inhibition in vivo at 20 mg/kg [25]: 7.23%
3 | COc1ccc2[nH]cc(Cc3nn4c(-c5ccoc5C)nnc4s3)c2c1 | 20.1 | 14.2 | 9.62 | 10.8 | 31.86 | 13.5 | 5.82 | 13.1 | 9.61 | 14.2 | 5.16 | 14.5 | 9.8 | 9.35 | 5.36 | 9.1 | 13.3 | 5.06 | 4.85 | 5.62 | inhibition in vivo at 20 mg/kg [6]: 30.8%; inhibition in vivo at 20 mg/kg [13]: 26.1%; Activity [17]: 13.84%; Activity [18]: 24.76%; inhibition in vivo at 20 mg/kg [25]: 16%
4 | COc1ccc(Cc2nnc3sc(Cc4c[nH]c5ccccc45)nn23)cc1OC | 26.8 | 12.5 | 8.23 | 7.46 | 31.88 | 10.2 | 4.33 | 11.1 | 7.32 | 12.7 | 4.9 | 12.4 | 9.62 | 8.22 | 4.25 | 7.38 | 12.2 | 5.24 | 4.59 | 4.1 | inhibition in vivo at 20 mg/kg [6]: 28.5%; inhibition in vivo at 20 mg/kg [13]: 28.3%; Activity [17]: 13.16%; Activity [18]: 25%; inhibition in vivo at 20 mg/kg [25]: 16.1%
5 | COc1ccc(Cc2nnc3sc(-c4cc(C)nc5ccccc45)nn23)cc1OC | 13.2 | 16 | 10.1 | 12 | 20.14 | 17.5 | 6.29 | 16.7 | 10.2 | 16.1 | 5.25 | 16.1 | 13 | 8.8 | 5.26 | 11.7 | 16.6 | 6.25 | 6.72 | 5.48 | inhibition in vivo at 20 mg/kg [6]: 24.9%; inhibition in vivo at 20 mg/kg [13]: 21.2%; Activity [17]: 5.96%; Activity [18]: 11.05%; inhibition in vivo at 20 mg/kg [25]: 10.2%
6 | COc1ccc(Cl)c(-c2nnc(S)n2N)c1 |  | 9.17 | 7.26 | 5.18 |  | 9.79 | 4.25 | 11 | 7.05 | 10.1 | 5.08 | 9.1 | 5.02 | 7.16 | 5.23 | 7.28 | 9.06 | 2.59 | 5.16 | 2.33 | 
7 | Cc1occc1-c1nnc(S)n1N |  | 12.8 | 9.16 | 6.82 |  | 12.4 | 5.8 | 13.5 | 8.94 | 11.2 | 6.74 | 12.8 | 6.94 | 9.16 | 6.12 | 8.16 | 11.3 | 3.27 | 5.46 | 3 | 
8 | CCCCC1C(=O)N(c2ccccc2)N(c2ccccc2)C1=O [PHENYLBUTAZONE] | 33.6 |  |  |  |  |  |  |  |  |  |  |  |  |  |  |  |  |  |  |  | inhibition in vivo at 20 mg/kg [6]: 45.4%; inhibition in vivo at 20 mg/kg [13]: 40.8%; inhibition in vivo at 20 mg/kg [25]: 21.2%
9 | O=C([O-])Cc1ccccc1Nc1c(Cl)cccc1Cl.[Na+] [DICLOFENAC SODIUM] |  |  |  |  | 43.25 |  |  |  |  |  |  |  |  |  |  |  |  |  |  |  | Activity [17]: 32.23%; Activity [18]: 38.15%
10 | CN[C@H](CC(C)C)C(=O)N[C@H]1C(=O)N[C@@H](CC(N)=O)C(=O)N[C@H]2C(=O)N[C@H]3C(=O)N[C@H](C(=O)N[C@H](C(=O)O)c4cc(O)cc(O)c4-c4cc3ccc4O)[C@H](O)c3ccc(c(Cl)c3)Oc3cc2cc(c3O[C@@H]2O[C@H](CO)[C@@H](O)[C@H](O)[C@H]2O[C@H]2C[C@](C)(N)[C@H](O)[C@H](C)O2)Oc2ccc(cc2Cl)[C@H]1O [VANCOMYCIN] |  |  |  |  |  |  |  |  |  | 23 |  |  |  |  |  |  |  |  |  |  | 
11 | COc1ccc(Cc2nnc(S)n2N)cc1OC |  | 10.1 | 6.76 | 5.14 |  | 11 | 5.06 | 10.7 | 7.26 | 9.83 | 4.86 | 8.24 | 4.92 | 7.58 | 5.06 | 7.14 | 9.52 | 2.67 | 4.72 | 2.76 | 
12 | COC1=CC(=O)C[C@@H](C)[C@]12Oc1c(Cl)c(OC)cc(OC)c1C2=O [GRISEOFULVIN] |  |  |  |  |  | 24.7 |  | 23.1 |  |  |  |  |  |  |  |  |  |  |  |  | 
13 | O=C(N[C@H](CO)[C@H](O)c1ccc([N+](=O)[O-])cc1)C(Cl)Cl [CHLORAMPHENICOL] |  | 23.7 |  |  |  |  |  |  |  | 24.6 |  | 25.4 |  |  |  |  | 26.1 |  |  |  | 
14 | NCC[C@H](O)C(=O)N[C@@H]1C[C@H](N)[C@@H](O[C@H]2O[C@H](CN)[C@@H](O)[C@H](O)[C@H]2O)[C@H](O)[C@H]1O[C@H]1O[C@H](CO)[C@@H](O)[C@H](N)[C@H]1O [AMIKACIN] |  |  |  |  |  |  |  |  |  |  |  | 23 |  |  |  |  |  |  |  |  | 
